A short description of experiment [1]: Cytotoxicity against human CNE2 cells after 72 hrs ny MTT assay. As to conditions: CNE-2, 72 h. Format: functional, cell-based. Put shortly: (§1)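 Cells grown in RPMI 1640 with 10% fetal calf serum and seeded at 2 × 10^4/mL. They were held 12 h at 37 °C in 5% CO2, then exposed to compound for 3 days at 37 °C. MTT formazan was dissolved and absorbance read at 570 nm. IC50 is the concentration giving 50% growth inhibition versus untreated controls. At least 3 independent experiments.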
In general terms: Tetrazolium dyes change colour on reduction, which living cells bring about.

The subject of another experiment is KB. Briefly: Cytotoxicity against human KB cells after 72 hrs ny MTT assay. Format: functional, cell-based. A digest of the protocol: as §1

As a reminder, the IC50 is the concentration at which inhibition is half-maximal. A high value points to weaker potency.

For the compound `COP(=O)(OC)C(NC(=O)COc1ccc(Cl)cc1Cl)c1ccccc1` (centres undefined), the half-inhibitory concentration (IC50) (in experiment [1]; with KB) was more than 50 µM each time.
In the case of `COP(=O)(OC)C(NC(=O)COc1ccc(Cl)cc1Cl)c1ccc(C)cc1` (centres undefined), the half-maximal inhibitory concentration (IC50) (in experiment [1]; in the experiment on KB) was more than 50 µM throughout.
With `COP(=O)(OC)C(NC(=O)COc1ccc(Cl)c(C)c1)c1ccc(C)cc1` (centres undefined), the concentration for half-maximal inhibition (IC50) (in experiment [1]; with KB) was more than 50 µM in each case.
Take `COc1ccc(C(NC(=O)COc2cccc(C)c2C)P(=O)(OC)OC)cc1` (centres undefined): the IC50 (in experiment [1]; with KB) was more than 50 µM each time.
Consider `COc1ccc(C(NC(=O)COc2ccc(Cl)cc2Cl)P(=O)(OC)OC)cc1` (centres undefined), for which the IC50 (in experiment [1]; in the experiment on KB) was more than 50 µM throughout.
As for `CCOP(=O)(OCC)C(NC(=O)COc1ccc(Cl)cc1Cl)c1ccc(OC)cc1` (centres undefined), the IC50 (in experiment [1]; in the experiment with KB) was more than 50 µM throughout.
`CCOP(=O)(OCC)C(NC(=O)COc1ccc(Cl)cc1)c1ccc(OC)cc1` (centres undefined): the IC50 (in experiment [1]; with KB) was more than 50 µM throughout.
With `CCOP(=O)(OCC)C(NC(=O)COc1cccc(C(F)(F)F)c1)c1ccc(OC)cc1` (centres undefined), the IC50 (in experiment [1]; in the experiment with KB) was more than 50 µM throughout.
As for `CCOP(=O)(OCC)C(NC(=O)COc1ccc([N+](=O)[O-])cc1)c1ccc(OC)cc1` (centres undefined), the half-inhibitory concentration (IC50) (in experiment [1]; in the experiment on KB) was more than 50 µM each time.
With `CCOP(=O)(OCC)C(NC(=O)COc1ccc(Cl)cc1C)c1ccc(OC)cc1` (centres undefined), the IC50 (in experiment [1]; in the experiment on KB) was more than 50 µM each time.
As to `CCCOP(=O)(OCCC)C(NC(=O)COc1ccc(Cl)cc1Cl)c1ccccc1` (centres undefined), the 50% inhibitory concentration (IC50) in experiment [1] worked out at 26 µM; in the experiment on KB, 16 µM.
`CCCOP(=O)(OCCC)C(NC(=O)COc1ccc(Cl)cc1)c1ccccc1` (centres undefined): the IC50 in experiment [1] turned out to be 42.9 µM; with KB, 23 µM.
In the case of `CCCOP(=O)(OCCC)C(NC(=O)COc1cccc(C(F)(F)F)c1)c1ccccc1` (centres undefined), the concentration for half-maximal inhibition (IC50) in experiment [1] came out at 41.8 µM; with KB it was 21.6 µM.
Regarding `CCCOP(=O)(OCCC)C(NC(=O)COc1ccc(Cl)cc1Cl)c1ccc(OC)cc1` (centres undefined), the figures for the 50% inhibitory concentration (IC50) (in experiment [1]; in the experiment on KB) were 27.2 µM and 17.4 µM, respectively.
The matching figures for `CCCOP(=O)(OCCC)C(NC(=O)COc1cccc(C(F)(F)F)c1)c1ccc(OC)cc1` (centres undefined): 38.5 µM and 19.8 µM.
The matching figures for `CCCCOP(=O)(OCCCC)C(NC(=O)COc1cccc(C)c1C)c1ccccc1` (centres undefined): 25.1 µM and 18.2 µM.
The matching figures for `CCCCOP(=O)(OCCCC)C(NC(=O)COc1ccccc1Cl)c1ccccc1` (centres undefined): 11.4 µM and 15.8 µM.
Take `CCCCOP(=O)(OCCCC)C(NC(=O)COc1ccc(Cl)cc1Cl)c1ccccc1` (centres undefined): the IC50 in experiment [1] stood at 13.8 µM; with KB it was 17.8 µM.
The matching figures for `CCCCOP(=O)(OCCCC)C(NC(=O)COc1ccc(Cl)cc1C)c1ccccc1` (centres undefined): 19.9 µM and 12.3 µM.
With `CCCCOP(=O)(OCCCC)C(NC(=O)COc1ccc(Cl)c(C)c1)c1ccccc1` (centres undefined), the figures for the half-maximal inhibitory concentration (IC50) (in experiment [1]; in the experiment with KB) were 43 µM and 18.1 µM, respectively.
In the case of `CCCCOP(=O)(OCCCC)C(NC(=O)COc1cc(Cl)c(Cl)cc1Cl)c1ccccc1` (centres undefined), the IC50 is more than 50 µM in experiment [1] and 15.9 µM in the experiment with KB.
As for `CCCCOP(=O)(OCCCC)C(NC(=O)COc1ccc(OC)cc1)c1ccccc1` (centres undefined), the IC50 in experiment [1] was 41.2 µM; with KB, 25.5 µM.
Regarding `CCCCOP(=O)(OCCCC)C(NC(=O)COc1ccc(F)cc1Cl)c1ccccc1` (centres undefined), the half-maximal inhibitory concentration (IC50) in experiment [1] was 13.1 µM; with KB it was 12.3 µM.
For the compound `CCCCOP(=O)(OCCCC)C(NC(=O)COc1cccc(C)c1C)c1ccc(OC)cc1` (centres undefined), the concentration for half-maximal inhibition (IC50) came out at 20.7 µM in experiment [1] and 7.1 µM in the experiment with KB.
With `CCCCOP(=O)(OCCCC)C(NC(=O)COc1ccccc1Cl)c1ccc(OC)cc1` (centres undefined), the IC50 in experiment [1] came to 13.4 µM; in the experiment with KB, 14.5 µM.
Take `CCCCOP(=O)(OCCCC)C(NC(=O)COc1ccc(C(C)(C)C)cc1)c1ccc(OC)cc1` (centres undefined): the IC50 came to 31.1 µM in experiment [1] and 13.3 µM in the experiment on KB.
For `O=c1[nH]cc(F)c(=O)[nH]1` [FLUOROURACIL] the same measures were 13.5 µM and 9 µM.
